# Test results from ChEMBL document CHEMBL1687755, “PER-6, an extended-spectrum beta-lactamase from Aeromonas allosaccharophila” (Antimicrob Agents Chemother, 2010).
# B1: Extended-spectrum beta-lactamase PER-6 (Aeromonas allosaccharophila), D5HSX5 (protein)
# chain: MNVIAKGVFTTTALLMLSLSSWVVSAQSPLLKEQIETIVTGKKATVGVAVWGPDDLEPLLVNPFEKFPMQSVFKMHLAMLVLHQVDQGKLDLNKTVAVNRAAVLQNTWSPMMKDHQGDEFTVTVQQLLQYSVSHSDNVACDLLFELVGGPAALHAYIQSLGIKETEVVANEAQMHADDQVQYKNWTSMKAAAQLLRKFEQKKQLSETSQALLWKWMVETTTGPQRLKGLLPAGTVVAHKTGTSGVRAGKTAATNDIGVIMLPDGRPLLVAVFVKDSAESARTNEAIIAQVAQAAYQFELKKLSAVSPD
# Columns and labels:
# [1] = tested on: Aeromonas allosaccharophila; assay: Antimicrobial activity against Aeromonas allosaccharophila AL-1 expressing beta-lactamase PER6 by agar dilution method; type: functional
# Summary of the method: (§1)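 The test organism was environmental isolate AL-1, recovered from Seine River water on MacConkey agar containing ceftazidime (2 μg/ml). It was identified by API 32GN and 16S rRNA gene sequencing. MICs were determined by agar dilution on Mueller-Hinton agar and interpreted by CLSI guidelines.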
# [2] = tested on: Escherichia coli; assay: Antimicrobial activity against Escherichia coli DH10B harboring recombinant Aeromonas allosaccharophila AL-1 beta-lactamase PER6 by agar dilution method; type: functional; conditions: K-12 DH10B
# [3] = tested on: Escherichia coli; assay: Antimicrobial activity against Escherichia coli DH10B harboring recombinant Aeromonas allosaccharophila AL-1 beta-lactamase PER1 by agar dilution method; type: functional; conditions: K-12 DH10B
# [4] = tested on: Escherichia coli; assay: Antimicrobial activity against Escherichia coli DH10B harboring recombinant Aeromonas allosaccharophila AL-1 beta-lactamase PER2 by agar dilution method; type: functional; conditions: K-12 DH10B
# [5] = tested on: Escherichia coli; assay: Antimicrobial activity against Escherichia coli DH10B by agar dilution method; type: functional; conditions: K-12 DH10B
# Summary of the method: (§2)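 MICs measured by agar dilution on Mueller-Hinton agar plates, the method used for imipenem and imipenem combined with clavulanate; other MICs were obtained by Etest. Results were interpreted according to CLSI guidelines. Test strains were E. coli DH10B recombinants carrying cloned PER-1, PER-2 or PER-6 β-lactamase genes.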
# [6] = tested on: Aeromonas allosaccharophila; assay: Ratio of Kcat to Km for Aeromonas allosaccharophila AL-1 beta-lactamase PER2
# [7] = tested on: Aeromonas allosaccharophila; assay: Antimicrobial activity against Aeromonas allosaccharophila AL-1 expressing beta-lactamase PER6 by agar dilution method in presence of 4 ug/ml of clavulanic acid; type: functional; summary of the method: as §1
# [8] = tested on: Escherichia coli; assay: Antimicrobial activity against Escherichia coli DH10B harboring recombinant Aeromonas allosaccharophila AL-1 beta-lactamase PER6 by agar dilution method in presence of 4 ug/ml of clavulanic acid; type: functional; conditions: K-12 DH10B
# [9] = tested on: Escherichia coli; assay: Antimicrobial activity against Escherichia coli DH10B harboring recombinant Aeromonas allosaccharophila AL-1 beta-lactamase PER1 by agar dilution method in presence of 4 ug/ml of clavulanic acid; type: functional; conditions: K-12 DH10B
# [10] = tested on: Escherichia coli; assay: Antimicrobial activity against Escherichia coli DH10B harboring recombinant Aeromonas allosaccharophila AL-1 beta-lactamase PER2 by agar dilution method in presence of 4 ug/ml of clavulanic acid; type: functional; conditions: K-12 DH10B
# [11] = tested on: Escherichia coli; assay: Antimicrobial activity against Escherichia coli DH10B by agar dilution method in presence of 4 ug/ml of clavulanic acid; type: functional; conditions: K-12 DH10B; summary of the method: as §2
# [12] = substrate: CC(=O)OCC1=C(C(=O)O)N2C(=O)[C@@H](NC(=O)Cc3cccs3)[C@H]2SC1; assay: (§3) Activity at Aeromonas allosaccharophila AL-1 beta-lactamase PER6
# Summary of the method: (§4)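 PER-6 enzyme was purified from a crude extract of E. coli DH10B(pPER-6). Purification used cation exchange on S-Sepharose at pH 6.8, then anion exchange on Q-Sepharose at pH 8. Purity was >90% by SDS-PAGE. The purified enzyme was used for hydrolysis and inhibition measurements.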
# [13] = substrate: CC(C)(O/N=C(\C(=O)N[C@@H]1C(=O)N2C(C(=O)[O-])=C(C[n+]3ccccc3)CS[C@H]12)c1csc(N)n1)C(=O)O; assay: as §3; summary of the method: as §4
# [14] = substrate: CC1(C)S[C@@H]2[C@H](NC(=O)Cc3ccccc3)C(=O)N2[C@H]1C(=O)O; assay: as §3; summary of the method: as §4
# [15] = substrate: CC1(C)S[C@@H]2[C@H](NC(=O)[C@H](C(=O)O)c3ccsc3)C(=O)N2[C@H]1C(=O)O; assay: as §3; summary of the method: as §4
# [16] = substrate: CC1(C)S[C@@H]2[C@H](NC(=O)[C@H](N)c3ccccc3)C(=O)N2[C@H]1C(=O)O; assay: as §3; summary of the method: as §4
# [17] = substrate: CCN1CCN(C(=O)N[C@@H](C(=O)N[C@@H]2C(=O)N3[C@@H]2SC(C)(C)[C@@H]3C(=O)O)c2ccccc2)C(=O)C1=O; assay: as §3; summary of the method: as §4
# [18] = substrate: CO/N=C(\C(=O)N[C@@H]1C(=O)N2C(C(=O)O)=C(COC(C)=O)CS[C@H]12)c1csc(N)n1; assay: as §3; summary of the method: as §4
# [19] = substrate: CO/N=C(\C(=O)N[C@@H]1C(=O)N2C(C(=O)[O-])=C(C[N+]3(C)CCCC3)CS[C@H]12)c1csc(N)n1; assay: as §3; summary of the method: as §4
# [20] = substrate: CO/N=C(\C(=O)N[C@@H]1C(=O)N2C(C(=O)[O-])=C(C[n+]3cccc4c3CCC4)CS[C@H]12)c1csc(N)n1; assay: as §3; summary of the method: as §4
# [21] = substrate: C[C@@H](O)[C@H]1C(=O)N2C(C(=O)O)=C(SCCNC=N)C[C@H]12; assay: as §3; summary of the method: as §4
# [22] = substrate: C[C@@H](O)[C@H]1C(=O)N2C(C(=O)O)=C(S[C@@H]3CN[C@H](C(=O)N(C)C)C3)[C@H](C)[C@H]12; assay: as §3; summary of the method: as §4
# [23] = substrate: C[C@@H](O)[C@H]1C(=O)N2C(C(=O)O)=C(S[C@@H]3CN[C@H](C(=O)Nc4cccc(C(=O)O)c4)C3)[C@H](C)[C@H]12; assay: as §3; summary of the method: as §4
# [24] = substrate: C[C@H]1[C@H](NC(=O)/C(=N\OC(C)(C)C(=O)O)c2csc(N)n2)C(=O)N1S(=O)(=O)O; assay: as §3; summary of the method: as §4
# [25] = substrate: CC(=O)OCC1=C(C(=O)O)N2C(=O)[C@@H](NC(=O)Cc3cccs3)[C@H]2SC1; assay: (§5) Ratio of Kcat to Km for Aeromonas allosaccharophila AL-1 beta-lactamase PER6; summary of the method: as §4
# [26] = substrate: CC(C)(O/N=C(\C(=O)N[C@@H]1C(=O)N2C(C(=O)[O-])=C(C[n+]3ccccc3)CS[C@H]12)c1csc(N)n1)C(=O)O; assay: as §5; summary of the method: as §4
# [27] = substrate: CC1(C)S[C@@H]2[C@H](NC(=O)Cc3ccccc3)C(=O)N2[C@H]1C(=O)O; assay: as §5; summary of the method: as §4
# [28] = substrate: CC1(C)S[C@@H]2[C@H](NC(=O)[C@H](C(=O)O)c3ccsc3)C(=O)N2[C@H]1C(=O)O; assay: as §5; summary of the method: as §4
# [29] = substrate: CC1(C)S[C@@H]2[C@H](NC(=O)[C@H](N)c3ccccc3)C(=O)N2[C@H]1C(=O)O; assay: as §5; summary of the method: as §4
# [30] = substrate: CCN1CCN(C(=O)N[C@@H](C(=O)N[C@@H]2C(=O)N3[C@@H]2SC(C)(C)[C@@H]3C(=O)O)c2ccccc2)C(=O)C1=O; assay: as §5; summary of the method: as §4
# [31] = substrate: CO/N=C(\C(=O)N[C@@H]1C(=O)N2C(C(=O)O)=C(COC(C)=O)CS[C@H]12)c1csc(N)n1; assay: as §5; summary of the method: as §4
# [32] = substrate: CO/N=C(\C(=O)N[C@@H]1C(=O)N2C(C(=O)[O-])=C(C[N+]3(C)CCCC3)CS[C@H]12)c1csc(N)n1; assay: as §5; summary of the method: as §4
# [33] = substrate: CO/N=C(\C(=O)N[C@@H]1C(=O)N2C(C(=O)[O-])=C(C[n+]3cccc4c3CCC4)CS[C@H]12)c1csc(N)n1; assay: as §5; summary of the method: as §4
# [34] = substrate: C[C@@H](O)[C@H]1C(=O)N2C(C(=O)O)=C(SCCNC=N)C[C@H]12; assay: as §5; summary of the method: as §4
# [35] = substrate: C[C@@H](O)[C@H]1C(=O)N2C(C(=O)O)=C(S[C@@H]3CN[C@H](C(=O)N(C)C)C3)[C@H](C)[C@H]12; assay: as §5; summary of the method: as §4
# [36] = substrate: C[C@@H](O)[C@H]1C(=O)N2C(C(=O)O)=C(S[C@@H]3CN[C@H](C(=O)Nc4cccc(C(=O)O)c4)C3)[C@H](C)[C@H]12; assay: as §5; summary of the method: as §4
# [37] = substrate: C[C@H]1[C@H](NC(=O)/C(=N\OC(C)(C)C(=O)O)c2csc(N)n2)C(=O)N1S(=O)(=O)O; assay: as §5; summary of the method: as §4
molecule,measurement,setting,value
CO/N=C(\C(=O)N[C@@H]1C(=O)N2C(C(=O)O)=C(COC(C)=O)CS[C@H]12)c1csc(N)n1 [CEFOTAXIME],MIC,[1],2 µg/mL
same,MIC,[2],64 µg/mL
same,MIC,[3],48 µg/mL
same,MIC,[4],64 µg/mL
same,MIC,[5],0.12 µg/mL
same,kcat/Km,[6],760000 M⁻¹ s⁻¹
CO[C@@]1(NC(=O)C(C(=O)O)c2ccc(O)cc2)C(=O)N2C(C(=O)O)=C(CSc3nnnn3C)CO[C@@H]21 (stereo partly drawn) [MOXALACTAM],MIC,[1],< 0.06 µg/mL
same,MIC,[2],2 µg/mL
same,MIC,[3],1 µg/mL
same,MIC,[4],0.5 µg/mL
same,MIC,[5],0.12 µg/mL
CC1(C)S[C@@H]2[C@H](NC(=O)[C@H](C(=O)O)c3ccsc3)C(=O)N2[C@H]1C(=O)O [TICARCILLIN],MIC,[1],> 256 µg/mL
same,MIC,[2],> 256 µg/mL
same,MIC,[3],> 256 µg/mL
same,MIC,[4],> 256 µg/mL
same,MIC,[5],4 µg/mL
same,MIC,[7],256 µg/mL
same,MIC,[8],12 µg/mL
same,MIC,[9],16 µg/mL
same,MIC,[10],16 µg/mL
same,MIC,[11],4 µg/mL
CO/N=C(\C(=O)N[C@@H]1C(=O)N2C(C(=O)[O-])=C(C[n+]3cccc4c3CCC4)CS[C@H]12)c1csc(N)n1 [CEFPIROME],MIC,[1],0.5 µg/mL
same,MIC,[2],8 µg/mL
same,MIC,[3],16 µg/mL
same,MIC,[4],16 µg/mL
same,MIC,[5],0.06 µg/mL
CCN1CCN(C(=O)N[C@@H](C(=O)N[C@@H]2C(=O)N3[C@@H]2SC(C)(C)[C@@H]3C(=O)O)c2ccccc2)C(=O)C1=O [PIPERACILLIN],MIC,[1],4 µg/mL
same,MIC,[2],256 µg/mL
same,MIC,[3],32 µg/mL
same,MIC,[4],256 µg/mL
same,MIC,[5],1 µg/mL
same,kcat/Km,[6],200000 M⁻¹ s⁻¹
CC(=O)OCC1=C(C(=O)O)N2C(=O)[C@@H](NC(=O)Cc3cccs3)[C@H]2SC1 [CEPHALOTHIN],MIC,[1],16 µg/mL
same,MIC,[2],> 256 µg/mL
same,MIC,[3],> 256 µg/mL
same,MIC,[4],> 256 µg/mL
same,MIC,[5],2 µg/mL
same,kcat/Km,[6],670000 M⁻¹ s⁻¹
CC1(C)S[C@@H]2[C@H](NC(=O)Cc3ccccc3)C(=O)N2[C@H]1C(=O)O,kcat/Km,[6],120000 M⁻¹ s⁻¹
CO/N=C(\C(=O)N[C@@H]1C(=O)N2C(C(=O)[O-])=C(C[N+]3(C)CCCC3)CS[C@H]12)c1csc(N)n1,MIC,[1],0.5 µg/mL
same,MIC,[2],32 µg/mL
same,MIC,[3],16 µg/mL
same,MIC,[4],32 µg/mL
same,kcat/Km,[6],20000 M⁻¹ s⁻¹
B1,Km,[12],55 µM
same,kcat,[12],8 s⁻¹
same,Km,[13],1000 µM
same,kcat,[13],12 s⁻¹
same,Km,[14],200 µM
same,kcat,[14],5 s⁻¹
same,Km,[15],9 µM
same,kcat,[15],0.4 s⁻¹
same,Km,[16],20 µM
same,kcat,[16],1 s⁻¹
same,Km,[17],4 µM
same,kcat,[17],0.1 s⁻¹
same,Km,[18],900 µM
same,kcat,[18],40 s⁻¹
same,Km,[19],2000 µM
same,kcat,[19],10 s⁻¹
same,Km,[20],1500 µM
same,kcat,[20],12 s⁻¹
same,Km,[21],1.5 µM
same,kcat,[21],0.006 s⁻¹
same,Km,[22],10 µM
same,kcat,[22],0.004 s⁻¹
same,Km,[23],7 µM
same,kcat,[23],0.002 s⁻¹
same,Km,[24],40 µM
same,kcat,[24],3 s⁻¹
same,kcat/Km,[25],145000 M⁻¹ s⁻¹
same,kcat/Km,[26],1e+07 M⁻¹ s⁻¹
same,kcat/Km,[27],25000 M⁻¹ s⁻¹
same,kcat/Km,[28],50000 M⁻¹ s⁻¹
same,kcat/Km,[29],50000 M⁻¹ s⁻¹
same,kcat/Km,[30],25000 M⁻¹ s⁻¹
same,kcat/Km,[31],45000 M⁻¹ s⁻¹
same,kcat/Km,[32],5000 M⁻¹ s⁻¹
same,kcat/Km,[33],8000 M⁻¹ s⁻¹
same,kcat/Km,[34],4000 M⁻¹ s⁻¹
same,kcat/Km,[35],400 M⁻¹ s⁻¹
same,kcat/Km,[36],300 M⁻¹ s⁻¹
same,kcat/Km,[37],7.5e+07 M⁻¹ s⁻¹
